Test results from ChEMBL document CHEMBL1157237, “Methanolysis products of disorazole A1” (J Nat Prod, 2006).
pIC50: −log10 of the molar value.

Experiments:
Format in all cases: functional, cell-based
MCF7 = test: Antiproliferative activity against human MCF7 cells after 72 hrs by celltitre assay; conditions: MCF7, 72 h
Procedure, shortened: (§1)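 Cells grown in RPMI 1640 with 10% FBS at 37 °C under 5% CO2, seeded in duplicate at about 5000 cells/well and left 24 h. Compounds then added as 10-fold serial dilutions for 72 h. Viability read by CellTiter-Glo luminescence. IC50 taken as the concentration giving 50% inhibition of cell growth.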

[1] = Antiproliferative activity against human multidrug-resistant P-glycoprotein expressing NCI/ADR cells after 72 hrs by celltitre assay; conditions: NCI/ADR-RES; procedure, shortened: as §1
A549 = test: Antiproliferative activity against human A549 cells after 72 hrs by celltitre assay; conditions: A549, 72 h; procedure, shortened: as §1
CCRF-CEM [2] = test: Antiproliferative activity against human multidrug-resistant P-glycoprotein expressing CCRF-CEM/PTX cells after 72 hrs by celltitre assay
Procedure, shortened: (§2)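 Cultured in RPMI 1640 with 5% FBS at 37 °C and 5% CO2. Seeded in duplicate at about 5000 cells/well and incubated 24 h before 10-fold serial compound dilutions were added for 72 h. Viability measured by CellTiter-Glo luminescence. IC50 = concentration inhibiting growth by 50%.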

CCRF-CEM [3] = test: Antiproliferative activity against human CCRF-CEM cells after 72 hrs by celltitre assay; procedure, shortened: as §2

Row | Compound | pIC50 (MCF7) | pIC50 [1] | pIC50 (A549) | pIC50 (CCRF-CEM [2]) | pIC50 (CCRF-CEM [3])
1 | C/C=C/[C@H](O)C(C)(C)[C@@H]1C\C=C/C=C\C=C\[C@H](OC)Cc2nc(co2)C(=O)O[C@H](C(C)(C)[C@@H](O)/C=C/C)C/C=C\[C@@H](O)C(OC)/C=C/C=C\c2nc(co2)C(=O)O1 (stereo not given in full) | 9.62 | 8.55 | 9.60 | 9.62 | 9.96
2 | C/C=C/[C@H](O)C(C)(C)[C@@H]1C\C=C/C=C\C=C\[C@H](OC)Cc2nc(co2)C(=O)O[C@H](C(C)(C)[C@@H](O)/C=C/C)C/C=C\[C@H]2O[C@H]2/C=C/C=C\c2nc(co2)C(=O)O1 [DISORAZOLE A1] | 9.60 | 9.28 | 9.51 | 10.18 | 10.15
3 | C/C=C/[C@H](O)C(C)(C)[C@@H]1C\C=C/C=C\C=C\[C@H](OC)Cc2nc(co2)C(=O)O[C@H](C(C)(C)[C@@H](O)/C=C/C)C/C=C\[C@@H](O)/C=C/C(OC)/C=C\c2nc(co2)C(=O)O1 (stereo not given in full) | 9.21 | 7.55 | 9.14 | 8.89 | 9.48
